The text below walks through data of ChEMBL document CHEMBL1157223, “Lupeol long-chain fatty acid esters with antimalarial activity from Holarrhena floribunda” (J Nat Prod, 2006).

Assay [1] has as its system Plasmodium falciparum. The assay can be described thus: Antimalarial activity against chloroquine-resistant Plasmodium falciparum FCR3 Gambia as 24 hrs [3H]hypoxanthine uptake. Format: functional, organism-based. The note with it: FCR-3/Gambia. In short, it runs like this: (§1)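 Human type B+ erythrocytes at 2% parasitemia and 4% hematocrit in RPMI-1640 (0.5% Albumax II, 16 µM hypoxanthine, HEPES, glucose); after 30 min at 37 °C, drug was added to final 1% parasitemia and 2% hematocrit. Test range 7.8–500 µM, with chloroquine at 3.9–500 nM and final DMSO under 2%. Incubation was 24 h, then [3H]-hypoxanthine for 18–24 h more; filters were counted. IC50 came from curve fitting, quadruplicates, 2–3 runs.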

Assay [2] deals with Plasmodium falciparum. The assay can be described thus: Antimalarial activity after 24 hrs against chloroquine-sensitive Plasmodium falciparum 3D7 by [3H]hypoxanthine uptake. Format: functional, organism-based. In short, it runs like this:
as §1

Assay [3] has as its system Plasmodium falciparum. The assay can be described thus: Antimalarial activity after 48 hrs against Plasmodium falciparum W2 by [3H]hypoxanthine uptake.
For assay [4], the system named is Plasmodium falciparum. The assay can be described thus: Antimalarial activity after 48 hrs against Plasmodium falciparum D6 by [3H]hypoxanthine uptake.

Values after ≈ are worked out from the molar mass of the structure shown. Values joined by “and” are separate entries in the source; they are usually repeats but may differ in a detail not shown here. Identical values can stand only once.

In general, IC50 refers to the concentration that inhibits the measured activity by half. Regarding `C=C(C)[C@@H]1CC[C@]2(C)CC[C@]3(C)[C@H](CC[C@@H]4[C@@]5(C)CC[C@H](OC(=O)COCCCCCCCCCCCCCCCCCCCCCCCC)C(C)(C)[C@@H]5CC[C@]43C)[C@@H]12`, the IC50 with Plasmodium falciparum [1] was 84 µM and 69000 µg/mL; in the assay with Plasmodium falciparum [2], 135 µM.
As for `C=C(C)[C@@H]1CC[C@]2(C)CC[C@]3(C)[C@H](CC[C@@H]4[C@@]5(C)CC[C@H](OC(=O)CC(O)CCCCCCCCCCCCCCCCC)C(C)(C)[C@@H]5CC[C@]43C)[C@@H]12` (stereo not given in full), the results for the IC50 with Plasmodium falciparum [1] and in the assay with Plasmodium falciparum [2] were 269 µM and 282 µM, respectively.
For the molecule `C=C(C)[C@@H]1CC[C@]2(C)CC[C@]3(C)[C@H](CC[C@@H]4[C@@]5(C)CC[C@H](O)C(C)(C)[C@@H]5CC[C@]43C)[C@@H]12` [LUPEOL], the IC50 in the assay with Plasmodium falciparum [1] was 97 µM and 41000 µg/mL; with Plasmodium falciparum [2], 106 µM and 45000 µg/mL.
Consider `OC(c1cc(C(F)(F)F)nc2c(C(F)(F)F)cccc12)C1CCCCN1` (stereo not given) [MEFLOQUINE], for which the IC50 in the assay with Plasmodium falciparum [3] came out at 28.5 µg/mL (≈ 75.3 µM); in the assay on Plasmodium falciparum [4] it was 2550 µg/mL (≈ 6740 µM).
Turning to `C=C[C@H]1CN2CC[C@H]1C[C@H]2[C@H](O)c1ccnc2ccc(OC)cc12` [QUININE], the values for the IC50 with Plasmodium falciparum [3] and in the assay on Plasmodium falciparum [4] were 67 µg/mL (≈ 207 µM) and 25 µg/mL (≈ 77.1 µM), respectively.
